{"source": "paper PMC7590959", "about": "(Journal of medicinal chemistry, 2020)", "key": {"[1]": {"system": "primary human hepatocytes", "assay": "Toxicity against primary human hepatocytes", "format": "cell-based", "details": "maximum concentration 100 μM, 72 h incubation"}, "Caco-2": {"system": "Caco-2", "assay": "Caco-2 permeability", "format": "in vitro ADME"}, "PDC-3": {"target": "PDC-3 (Pseudomonas aeruginosa, UniProt P24735, T105A)", "assay": "β-Lactamase hydrolysis, PDC-3", "format": "biochemical, P. aeruginosa"}, "KPC-2": {"target": "KPC-2 (Klebsiella pneumoniae, UniProt Q9F663)", "assay": "β-Lactamase hydrolysis, KPC-2", "format": "biochemical", "details": "KPC-2, 200 nM enzyme, 100 μM 1"}, "[2]": {"assay": "Plasma PK after IV administration in mice", "format": "in vivo", "details": "CD-1, mouse, 50 mg/kg", "how_it_was_run": "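CD-1 mice in groups of 24 received 50 mg/kg IV with parallel sampling. Blood was taken by cardiac puncture under isoflurane into lithium heparin or K2EDTA tubes and kept on ice. Tubes were spun at 2500 × g for 15 min at 4 °C within 1 h, and plasma was stored at −70 °C. Samples were acetonitrile-precipitated and run by HPLC-MS/MS against a spiked-plasma calibration curve with internal standard. Parameters were derived by noncompartmental analysis.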"}, "eight CYP enzymes": {"system": "eight CYP enzymes", "assay": "CYP inhibition", "format": "in vitro ADME", "details": "30 μM"}, "PER-2": {"system": "PER-2", "assay": "β-Lactamase hydrolysis, PER-2", "format": "biochemical", "details": "PER-2, 200 nM enzyme, 100 μM 1"}, "hERG": {"target": "hERG (Homo sapiens, UniProt Q12809)", "sequence (Q12809 whole entry)": "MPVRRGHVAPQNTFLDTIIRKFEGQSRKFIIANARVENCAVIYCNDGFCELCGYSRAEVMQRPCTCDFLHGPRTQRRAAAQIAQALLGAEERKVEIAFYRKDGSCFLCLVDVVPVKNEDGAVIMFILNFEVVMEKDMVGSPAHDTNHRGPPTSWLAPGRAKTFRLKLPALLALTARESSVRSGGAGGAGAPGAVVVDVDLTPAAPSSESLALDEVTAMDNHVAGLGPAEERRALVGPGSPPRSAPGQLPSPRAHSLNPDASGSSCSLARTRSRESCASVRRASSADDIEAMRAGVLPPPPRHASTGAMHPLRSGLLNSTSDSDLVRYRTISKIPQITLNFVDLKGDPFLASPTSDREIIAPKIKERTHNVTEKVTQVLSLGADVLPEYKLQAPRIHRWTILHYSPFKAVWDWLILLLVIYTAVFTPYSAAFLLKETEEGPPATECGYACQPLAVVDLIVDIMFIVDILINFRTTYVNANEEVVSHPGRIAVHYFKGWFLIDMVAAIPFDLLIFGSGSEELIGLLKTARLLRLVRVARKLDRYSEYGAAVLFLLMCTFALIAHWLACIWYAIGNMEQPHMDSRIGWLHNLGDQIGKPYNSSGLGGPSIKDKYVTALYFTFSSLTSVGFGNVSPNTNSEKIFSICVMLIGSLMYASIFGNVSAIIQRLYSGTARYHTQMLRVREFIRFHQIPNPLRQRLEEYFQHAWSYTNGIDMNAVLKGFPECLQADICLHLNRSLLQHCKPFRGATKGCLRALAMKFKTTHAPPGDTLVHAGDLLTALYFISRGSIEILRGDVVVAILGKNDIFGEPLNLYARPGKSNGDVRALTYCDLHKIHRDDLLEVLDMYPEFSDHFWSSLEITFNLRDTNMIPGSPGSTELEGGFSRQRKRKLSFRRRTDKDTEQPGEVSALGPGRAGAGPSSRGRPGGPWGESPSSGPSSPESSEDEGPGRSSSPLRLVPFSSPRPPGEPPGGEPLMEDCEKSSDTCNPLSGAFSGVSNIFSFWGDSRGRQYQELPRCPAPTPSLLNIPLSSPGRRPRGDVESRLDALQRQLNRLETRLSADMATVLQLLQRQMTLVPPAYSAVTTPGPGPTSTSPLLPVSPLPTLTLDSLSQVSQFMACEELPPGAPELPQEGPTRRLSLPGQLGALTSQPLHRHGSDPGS", "assay": "hERG binding", "details": "30 μM"}, "[3]": {"system": "seven other tested ion channels", "assay": "Other ion channels", "format": "binding", "details": "30 μM"}, "OXA-24": {"target": "OXA-24 (Acinetobacter baumannii, UniProt Q8RLA6)", "assay": "β-Lactamase hydrolysis, OXA-24", "format": "biochemical", "details": "OXA-24, 200 nM enzyme, 100 μM 1"}, "OXA-23": {"target": "OXA-23 (Acinetobacter baumannii, UniProt Q9L4P2)", "assay": "β-Lactamase hydrolysis, OXA-23", "format": "biochemical", "details": "OXA-23, 200 nM enzyme, 100 μM 1"}, "Gram-negative isolates": {"system": "Gram-negative isolates", "assay": "Abbreviated MIC panel of Gram-negative isolates", "format": "cell-based", "how_it_was_run": "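Broth microdilution MIC using iron-depleted cation-adjusted Mueller–Hinton broth, except where noted otherwise. The inoculum was lowered to 6 × 10^4 CFU/mL.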"}, "[4]": {"system": "P. aeruginosa (197 clinical isolates)", "details": "comparator MICs from the original studies; cited from earlier work"}, "[5]": {"system": "K. pneumoniae (100 clinical isolates)", "details": "comparator MICs from the original studies; cited from earlier work"}, "[6]": {"details": "IV bags, in 24 h after reconstitution; known, ref not given; cited from earlier work"}}}
{"smiles": "CC(C)(O/N=C(\\C(=O)N[C@H]1CN2CC(C(=O)NCCN3C(=O)c4cc(O)c(O)cc4C3=O)=C(C(=O)O)N2C1=O)c1csc(N)n1)C(=O)O", "note": "[Compound 1, (S,Z)-6-(2-(2-Aminothiazol-4-yl)-2-(((2-carboxypropan-2-yl)oxy)imino)acetamido)-2-((2-(5,6-dihydroxy-1,3-dioxoisoindolin-2-yl)ethyl)carbamoyl)-5-oxo-6,7-dihydro-1H,5H-pyrazolo[1,2-a]pyrazole-3-carboxylic Acid]", "values": [{"measurement": "toxicity", "setting": "[1]", "value": "not found"}, {"measurement": "Caco-2 permeability", "setting": "Caco-2", "value": "poor"}, {"measurement": "hydrolysis by β-lactamase", "setting": "PDC-3", "value": "hydrolysis was not detected"}, {"measurement": "hydrolysis by β-lactamase", "setting": "KPC-2", "value": "hydrolysis was not detected"}, {"measurement": "clearance at 2 h", "setting": "[2]", "value": 14, "unit": "mL/min/kg"}, {"measurement": "concentration at 2 h", "setting": "[2]", "value": "> 1000", "unit": "ng/mL"}, {"measurement": "CYP inhibition", "setting": "eight CYP enzymes", "value": "does not inhibit"}, {"measurement": "hydrolysis by β-lactamase", "setting": "PER-2", "value": "hydrolysis was not detected"}, {"measurement": "hERG binding", "setting": "hERG", "value": "does not bind"}, {"measurement": "ion channel binding", "setting": "[3]", "value": "does not bind"}, {"measurement": "hydrolysis by β-lactamase", "setting": "OXA-24", "value": "hydrolysis was not detected"}, {"measurement": "hydrolysis by β-lactamase", "setting": "OXA-23", "value": "hydrolysis was not detected"}]}
{"smiles": "CC(C)(O/N=C(\\C(=O)N[C@H]1CN2CC(C(=O)NCCc3ccccc3)=C(C(=O)O)N2C1=O)c1csc(N)n1)C(=O)O", "note": "[Compound 2, (S,Z)-6-(2-(2-Aminothiazol-4-yl)-2-(((2-carboxypropan-2-yl)oxy)imino)acetamido)-5-oxo-2-(phenethylcarbamoyl)-6,7-dihydro-1H,5H-pyrazolo[1,2-a]pyrazole-3-carboxylic Acid]", "values": [{"measurement": "MIC", "setting": "Gram-negative isolates", "value": "> 64", "unit": "µg/mL"}]}
{"smiles": "CC(C)(O/N=C(\\C(=O)N[C@@H]1C(=O)N2C(C(=O)[O-])=C(C[n+]3ccccc3)CS[C@H]12)c1csc(N)n1)C(=O)O", "note": "[ceftazidime (4), ceftazidime]", "values": [{"measurement": "MIC90", "setting": "[4]", "value": ">16", "unit": "µg/mL"}, {"measurement": "MIC50", "setting": "[5]", "value": ">64", "unit": "µg/mL"}, {"measurement": "MIC90", "setting": "[5]", "value": ">64", "unit": "µg/mL"}]}
{"smiles": "C[C@@H](O)[C@H]1C(=O)N2C(C(=O)O)=C(S[C@@H]3CN[C@H](C(=O)N(C)C)C3)[C@H](C)[C@H]12", "note": "[meropenem (6), meropenem]", "values": [{"measurement": "MIC90", "setting": "[4]", "value": ">8", "unit": "µg/mL"}, {"measurement": "MIC90", "setting": "[5]", "value": ">64", "unit": "µg/mL"}, {"measurement": "degradation after reconstitution", "setting": "[6]", "value": "> 30", "unit": "%"}]}
